Measured values from ChEMBL document CHEMBL4020800, “The design, synthesis, and anti-inflammatory evaluation of a drug-like library based on the natural product valerenic acid” (Bioorg Med Chem Lett, 2017).
The source made the active and inactive calls. No cut-off for these calls is given here.

Assays:
Keratinocyte [1] = test: Antiinflammatory activity in primary human […] keratinocytes assessed as inhibition of IL-17A/TNF-alpha induced IL-8 production at 10 uM preincubated for 2 hrs followed by cytokine addition measured after 72 hrs by HTRF assay relative to control; assay type: functional
[2] = Cytotoxicity against primary human […] keratinocytes assessed as inhibition of cell viability at 10 uM preincubated for 2 hrs followed by cytokine addition measured after 72 hrs by PrestoBlue staining based fluorescence assay relative to control; parameters: species or system Keratinocyte; details: read-out: Imax
Keratinocyte [3] = test: Cytotoxicity against primary human […] keratinocytes assessed as inhibition of cell viability preincubated for 2 hrs followed by cytokine addition measured after 72 hrs by PrestoBlue staining based fluorescence assay
Procedure, shortened: (§1)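 Primary human keratinocytes were stimulated with IL-17, and the inflammatory response was read as increased IL-8 secretion. Cell viability was measured in the same cells as a secondary readout to separate specific inhibition from cytotoxicity. Betamethasone served as the assay control. Maximal inhibition of IL-8 release or of viability was recorded alongside IC50 where calculated.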

PBMC = test: Antiinflammatory activity in human PBMC assessed as inhibition of LPS-induced TNF-alpha production after 16 hrs by AlphaLisa assay; assay type: functional, cell-based
Keratinocyte [4] = test: Antiinflammatory activity in primary human […] keratinocytes assessed as inhibition of IL-17A/TNF-alpha induced IL-8 production preincubated for 2 hrs followed by cytokine addition measured after 72 hrs by HTRF assay; assay type: functional, cell-based; procedure, shortened: as §1
[5] = Homo sapiens, Keratinocyte, read-out: IC50

| IC50 (Keratinocyte [4]; keratinocyte) | IC50 (Keratinocyte [4]; [5]) | Structure (SMILES) | Imax (Keratinocyte [1]) | inhibition at 72 h, 10 µM [2] | IC50 (Keratinocyte [3]; keratinocyte) | inhibition (PBMC) | IC50 (Keratinocyte [3]; [5]) |
| --- | --- | --- | --- | --- | --- | --- | --- |
| Not Active | – | CC1=C2[C@H](/C=C(\C)C(=O)NCCN3CCOCC3)CC[C@@H](C)[C@H]2CC1 | 17% | 12% | Not Active | inactive | – |
| Not Active | – | CC1=C2[C@H](/C=C(\C)C(=O)NCCc3ccc(F)cc3)CC[C@@H](C)[C@H]2CC1 | 44% | 17% | Not Active | inactive | – |
| – | 2.8 µM | CC1=C2[C@H](/C=C(\C)C(=O)NCc3ccccc3F)CC[C@@H](C)[C@H]2CC1 | 85% | 72% | – | inactive | 8.7 µM |
| – | 8.3 µM | CC1=C2[C@H](/C=C(\C)C(=O)NCCc3ccc(Br)cc3)CC[C@@H](C)[C@H]2CC1 | 60% | 24% | Not Active | inactive | – |
| – | – | CC1=C2[C@H](/C=C(\C)C(=O)O)CC[C@@H](C)[C@H]2CC1 [VALERENIC ACID] | 4% | 15% | Not Active | inactive | – |
| Not Active | – | COCCNC(=O)/C(C)=C/[C@@H]1CC[C@@H](C)[C@H]2CCC(C)=C12 | 30% | 7% | Not Active | inactive | – |
| – | 4.7 µM | CC1=C2[C@H](/C=C(\C)C(=O)NCc3cccc(F)c3)CC[C@@H](C)[C@H]2CC1 | 79% | 67% | – | inactive | 9.6 µM |
| – | 4.9 µM | CC1=C2[C@H](/C=C(\C)C(=O)NCc3ccc(F)cc3)CC[C@@H](C)[C@H]2CC1 | 70% | 61% | – | inactive | 9.6 µM |
| Not Active | – | CC1=C2[C@H](/C=C(\C)C(=O)NCCC(C)C)CC[C@@H](C)[C@H]2CC1 | 22% | 9% | Not Active | inactive | – |
| – | 7.5 µM | CC1=C2[C@H](/C=C(\C)C(=O)NCCc3ccccc3)CC[C@@H](C)[C@H]2CC1 | 64% | 11% | Not Active | inactive | – |
| Not Active | – | CC1=C2[C@H](/C=C(\C)C(=O)NCCc3ccccn3)CC[C@@H](C)[C@H]2CC1 | 14% | 20% | Not Active | inactive | – |
| – | – | C[C@H]1C[C@H]2[C@@H]3CCC4=CC(=O)C=C[C@]4(C)[C@@]3(F)[C@@H](O)C[C@]2(C)[C@@]1(O)C(=O)CO [BETAMETHASONE] | 49% | – | – | – | 0.3 µM |
| – | 2.9 µM | CC1=C2[C@H](/C=C(\C)C(=O)NCc3ccccc3)CC[C@@H](C)[C@H]2CC1 | 84% | 72% | – | inactive | 9 µM |
